Test results taken from ChEMBL document CHEMBL4007408, “Identification of Novel Triazole-Based Nicotinamide Phosphoribosyltransferase (NAMPT) Inhibitors Endowed with Antiproliferative and Antiinflammatory Activity” (J Med Chem, 2017).
Calls of active or inactive are those of the source. The calls are words filed in the database; no cut-off is given here.

Columns and labels:
[1] = Drug metabolism in Wistar Han rat liver microsomes assessed as mixed function oxidase mediated compound cleavage by measuring compound remaining after 60 mins in presence of NADPH-regenerating system by LC-UV analysis; format: ADME; conditions: read-out: Stability
Method in brief: (§1)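 Substrate at 50 μM final, with rat or human liver microsomes at 1.0 mg/ml protein, in 50 mM Tris-HCl pH 7.4. Mix held 3.3 mM MgCl2, 1% acetonitrile and an NADPH-regenerating system (1.3 mM β-NADP, 3.3 mM glucose 6-phosphate, 0.4 U/ml G6PDH). Shaken 60 min at 37 °C, stopped with ice-cold acetonitrile. LC-UV gave % residual substrate versus a no-microsome control, mean of two replicates.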

[2] = system: Liver; test: Drug metabolism in Wistar Han rat liver microsomes assessed as compound hydrolysis by measuring 2-aminobiphenyl formation after 60 mins by LC-ESI-MS analysis; format: ADME, microsome; conditions: 1 h
Method in brief: (§2)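 Hydrolytic metabolites were identified by LC-ESI-MSn after 60 min at 37 °C. Incubations used 50 μM substrate with rat or human liver microsomes (1.0 mg/ml) in 50 mM Tris-HCl pH 7.4, 3.3 mM MgCl2 and 1% acetonitrile. Samples without the NADPH-regenerating system were also run, and residual substrate in them was measured.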

[3] = system: Liver; test: Drug metabolism in Wistar Han rat liver microsomes assessed as compound hydrolysis by measuring 8-(4-(pyridin-3-yl)-1H-1,2,3-triazol-1-yl)octanoic acid formation after 60 mins by LC-ESI-MS analysis; format: ADME, microsome; method in brief: as §2
[4] = Drug metabolism in human liver microsomes assessed as mixed function oxidase mediated compound cleavage by measuring compound remaining after 60 mins in presence of NADPH-regenerating system by LC-UV analysis; format: ADME; conditions: read-out: Stability; method in brief: as §1
[5] = system: Liver; test: Drug metabolism in human liver microsomes assessed as compound hydrolysis by measuring 2-aminobiphenyl formation after 60 mins by LC-ESI-MS analysis; format: ADME, microsome; conditions: 1 h; method in brief: as §2
[6] = system: Liver; test: Drug metabolism in human liver microsomes assessed as compound hydrolysis by measuring 8-(4-(pyridin-3-yl)-1H-1,2,3-triazol-1-yl)octanoic acid formation after 60 mins by LC-ESI-MS analysis; format: ADME, microsome; method in brief: as §2
[7] = biological target: Nicotinamide phosphoribosyltransferase (Mus musculus, UniProt Q99KQ4); test: Inhibition of recombinant mouse NAMPT expressed in bacterial expression system using nicotinamide as substrate after 1 hr by fluorescence based NMNAT-3 enzyme coupled assay; conditions: read-out: IC50
[8] = system: Mus musculus; test: In vivo inhibition of NAMPT in DNBS-induced BALB/c mouse colitis model assessed as reduction in mucosal congestion at 20 mg/kg, ip bid administered for 3 days post DNBS challenge; format: functional, organism-based
[9] = system: Mus musculus; test: In vivo inhibition of NAMPT in DNBS-induced BALB/c mouse colitis model assessed as reduction in hemorrhagic ulcerations at 20 mg/kg, ip bid administered for 3 days post DNBS challenge; format: functional, organism-based
[10] = system: Mus musculus; test: Toxicity in athymic nu/nu Harlan mouse xenografted with human A2780 cells assessed as body weight loss at 10 mg/kg, ip bid administered for 8 consecutive days measured through out study; format: organism-based; conditions: in vivo
[11] = system: SH-SY5Y; test: Cytotoxicity against human SH-SY5Y cells assessed as reduction in cell viability after 56 hrs by MTT assay; format: functional, cell-based; conditions: Homo sapiens, SH-SY5Y, 56 h; read-out: EC50
[12] = system: Mus musculus; test: In vivo inhibition of NAMPT in DNBS-induced BALB/c mouse colitis model assessed as reduction in neutrophil infiltration by measuring myeloperoxidase levels at 20 mg/kg, ip bid administered for 3 days post DNBS challenge by ELISA; format: functional, organism-based
[13] = system: Liver; test: Drug metabolism in Wistar Han rat liver microsomes assessed as pyridine N-oxidation after 60 mins in presence of NADPH-regenerating system by LC-UV analysis; format: ADME, microsome; conditions: 1 h
Method in brief: (§3)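 Metabolites were characterized by LC-ESI-MSn on supernatants of 60 min, 37 °C incubations. Each used 50 μM substrate with rat or human liver microsomes (1.0 mg/ml protein) in 50 mM Tris-HCl pH 7.4 with 3.3 mM MgCl2, 1% acetonitrile and an NADPH-regenerating system. Reactions were quenched with cold acetonitrile and centrifuged.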

[14] = system: Liver; test: Stability in Wistar Han rat liver microsomes after 60 mins by LC-ESI-MS analysis; format: ADME, microsome; conditions: 1 h
[15] = system: Mus musculus; test: Antiinflammatory activity of DSS-induced […] mouse colitis model assessed as reduction in neutrophil infiltration by measuring myeloperoxidase levels at 20 mg/kg administered daily for 7 days post DSS challenge by ELISA; format: functional, organism-based
[16] = system: Mus musculus; test: Downregulation of NAMPT expression in DNBS-induced BALB/c mouse colitis model at 20 mg/kg, ip bid administered for 3 days post DNBS challenge by Western blot analysis; format: functional, organism-based
[17] = Drug metabolism in human liver microsomes assessed as mixed function oxidase mediated compound degradation after 60 mins in presence of NADPH-regenerating system by LC-UV analysis; format: ADME; conditions: 1 h; method in brief: as §1
[18] = system: Mus musculus; test: Antiinflammatory activity of DSS-induced […] mouse colitis model assessed as improved general condition at 20 mg/kg administered daily for 7 days post DSS challenge; format: functional, organism-based
[19] = Drug metabolism in Wistar Han rat liver microsomes assessed as mixed function oxidase mediated compound degradation after 60 mins in presence of NADPH-regenerating system by LC-UV analysis; format: ADME; conditions: 1 h; method in brief: as §1
[20] = Clearance in athymic Nu/Nu Harlan mouse at 10 mg/kg, iv administered as single dose up to 24 hrs by LC-ESI-MS analysis; format: ADME, organism-based; conditions: in vivo
[21] = system: Mus musculus; test: Drug metabolism in athymic Nu/Nu Harlan mouse blood assessed as N-oxide metabolite formation at 10 mg/kg, iv administered as single dose up to 24 hrs by LC-ESI-MS analysis; format: ADME, organism-based; conditions: in vivo
[22] = system: Liver; test: Drug metabolism in human liver microsomes assessed as pyridine N-oxidation after 60 mins in presence of NADPH-regenerating system by LC-UV analysis; format: ADME, microsome; conditions: 1 h; method in brief: as §3
[23] = system: Mus musculus; test: Antiinflammatory activity of DSS-induced […] mouse colitis model assessed as reduction in loss of body weight at 20 mg/kg administered daily for 7 days post DSS challenge; format: functional, organism-based
[24] = system: A2780; test: Cytotoxicity against human A2780 cells assessed as reduction in cell viability; format: functional, cell-based
[25] = Half life in athymic Nu/Nu Harlan mouse at 10 mg/kg, iv administered as single dose up to 24 hrs by LC-ESI-MS analysis; format: ADME, organism-based; conditions: in vivo
[26] = system: Mammary cancer cell; test: Antitumor activity against mouse mammary cancer cells allografted in athymic nu/nu Harlan mouse
[27] = system: Mus musculus; test: In vivo inhibition of NAMPT in DNBS-induced BALB/c mouse colitis model assessed as reduction in erosion at 20 mg/kg, ip bid administered for 3 days post DNBS challenge; format: functional, organism-based
[28] = system: A2780; test: Antitumor activity against human A2780 cells xenografted in athymic nu/nu Harlan mouse assessed as reduction in tumor growth at 10 mg/kg, ip bid administered for 8 consecutive days; format: functional, organism-based
[29] = Apparent aqueous solubility of the compound; format: physicochemical; conditions: buffer
Method in brief: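 Kinetic solubility was measured by filtration. Compound from a 10 mM DMSO stock was diluted in PBS pH 7.4 to nominal 500 and 200 μM, shaken 90 min at room temperature and filtered. Filtrate was diluted 4:1 with acetonitrile and absorbance read at 260/280 nm. Concentration came from a calibration curve (3.13–500 μM in 80:20 PBS/acetonitrile, 5% DMSO; r2 >0.85) × 1.25. Run in duplicate.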

[30] = system: Fibrosarcoma cell; test: Antitumor activity against mouse fibrosarcoma cells allografted in athymic nu/nu Harlan mouse
[31] = Volume of distribution in athymic Nu/Nu Harlan mouse at 10 mg/kg, iv administered as single dose up to 24 hrs by LC-ESI-MS analysis; format: ADME, organism-based; conditions: in vivo
[32] = system: Mus musculus; test: Antiinflammatory activity of DSS-induced […] mouse colitis model assessed as reversion of changes in colon length at 20 mg/kg administered daily for 7 days post DSS challenge; format: functional, organism-based
[33] = AUC in athymic Nu/Nu Harlan mouse at 10 mg/kg, iv administered as single dose up to 24 hrs by LC-ESI-MS analysis; format: ADME, organism-based; parameters: time < 24 hr, dose 10 mg/kg, route intravenous; conditions: in vivo
[34] = system: Mus musculus; test: Antiinflammatory activity of DSS-induced […] mouse colitis model assessed as disease activity index at 20 mg/kg administered daily for 7 days post DSS challenge (reference value: 6); format: functional
[35] = system: Liver; test: Stability in human liver microsomes after 60 mins by LC-ESI-MS analysis; format: ADME, microsome; conditions: 1 h
[36] = system: Mus musculus; test: In vivo inhibition of NAMPT in DNBS-induced BALB/c mouse colitis model assessed as reduction in loss of body weight at 20 mg/kg, ip bid administered for 3 days post DNBS challenge; format: functional, organism-based
[37] = biological target: Nicotinamide phosphoribosyltransferase (Homo sapiens, UniProt P43490); test: Inhibition of NAMPT in human Jurkat T cells assessed as reduction in NAD levels; format: cell-based
[38] = Stability in Wistar Han rat liver microsomes assessed as mixed function oxidase mediated compound cleavage after 60 mins in presence of NADPH-regenerating system by LC-UV analysis; format: ADME; conditions: 1 h; method in brief: as §1
[39] = system: Liver; test: Stability in human liver microsomes assessed as mixed function oxidase mediated compound cleavage after 60 mins in presence of NADPH-regenerating system by LC-UV analysis; format: ADME, microsome; conditions: 1 h; method in brief: as §1
[40] = system: Liver; test: Drug metabolism in human liver microsomes assessed as aliphatic hydroxylation of paraffin linkers by LC-ESI-MS or LC-UV analysis; format: ADME, microsome; method in brief: as §3
[41] = system: Liver; test: Drug metabolism in Wistar Han rat liver microsomes assessed as aliphatic hydroxylation of paraffin linkers by LC-ESI-MS or LC-UV analysis; format: ADME, microsome; method in brief: as §3
[42] = system: Liver; test: Drug metabolism in Wistar Han rat liver microsomes assessed as aromatic hydroxylation of biphenyl moiety by LC-ESI-MS or LC-UV analysis; format: ADME, microsome; method in brief: as §3
[43] = system: Liver; test: Drug metabolism in human liver microsomes assessed as aromatic hydroxylation of biphenyl moiety by LC-ESI-MS or LC-UV analysis; format: ADME, microsome; method in brief: as §3
[44] = system: Liver; test: Drug metabolism in Wistar Han rat liver microsomes assessed as oxidative N-dealkylation by LC-ESI-MS or LC-UV analysis; format: ADME, microsome; method in brief: as §3
[45] = system: Liver; test: Drug metabolism in human liver microsomes assessed as oxidative N-dealkylation by LC-ESI-MS or LC-UV analysis; format: ADME, microsome; method in brief: as §3

Sequence of Nicotinamide phosphoribosyltransferase (Mus musculus, UniProt Q99KQ4) (Q99KQ4 whole entry): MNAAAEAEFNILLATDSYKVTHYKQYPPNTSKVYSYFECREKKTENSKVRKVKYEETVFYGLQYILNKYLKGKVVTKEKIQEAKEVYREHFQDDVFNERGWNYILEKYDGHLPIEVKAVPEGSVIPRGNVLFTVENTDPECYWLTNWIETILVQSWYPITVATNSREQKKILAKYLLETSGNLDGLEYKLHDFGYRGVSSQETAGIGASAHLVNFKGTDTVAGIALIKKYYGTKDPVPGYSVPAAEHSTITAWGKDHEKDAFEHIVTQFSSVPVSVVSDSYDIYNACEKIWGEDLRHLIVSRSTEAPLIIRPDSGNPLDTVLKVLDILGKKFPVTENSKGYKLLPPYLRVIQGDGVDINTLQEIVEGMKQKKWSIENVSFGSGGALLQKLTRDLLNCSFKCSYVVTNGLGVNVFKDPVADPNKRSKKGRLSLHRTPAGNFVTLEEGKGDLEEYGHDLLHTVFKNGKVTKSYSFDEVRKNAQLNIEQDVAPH
Sequence of Nicotinamide phosphoribosyltransferase (Homo sapiens, UniProt P43490) (P43490 whole entry): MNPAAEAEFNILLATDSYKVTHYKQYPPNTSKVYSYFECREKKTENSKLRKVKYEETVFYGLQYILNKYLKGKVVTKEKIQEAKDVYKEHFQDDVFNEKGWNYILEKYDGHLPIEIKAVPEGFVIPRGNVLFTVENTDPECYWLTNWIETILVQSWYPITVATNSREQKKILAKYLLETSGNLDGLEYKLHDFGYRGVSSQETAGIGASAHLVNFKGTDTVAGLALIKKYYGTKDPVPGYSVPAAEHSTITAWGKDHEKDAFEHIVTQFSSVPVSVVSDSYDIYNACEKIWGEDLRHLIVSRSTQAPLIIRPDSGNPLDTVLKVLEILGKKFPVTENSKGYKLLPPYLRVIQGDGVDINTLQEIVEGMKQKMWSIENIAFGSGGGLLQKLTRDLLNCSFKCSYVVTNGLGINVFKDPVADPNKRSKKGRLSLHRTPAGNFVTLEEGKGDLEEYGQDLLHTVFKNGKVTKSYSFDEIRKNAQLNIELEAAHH

Row | Compound | remaining at 1 h [1] [%] | remaining at 1 h [4] [%] | IC50 [7] [nM] | inhibition [8] | inhibition [9] | Activity [10] | EC50 [11] [nM] | inhibition [12] | Drug metabolism [13] | Stability [14] | inhibition [16] | clearance [20] [mL/min/kg] | Drug metabolism [21] | Drug metabolism [22] | IC50 [24] [nM] | half-life [25] [h] | Activity [26] | inhibition [27] | inhibition [28] | Stability [35] | further results
1 | O=C(CCCCCCCn1cc(-c2cccnc2)nn1)Nc1ccccc1-c1ccccc1 | 26 | 45 |  |  |  |  |  |  |  |  |  |  |  |  |  |  |  |  |  |  | Drug metabolism [2]: Metabolite_Detected; Drug metabolism [3]: Metabolite_Detected; Drug metabolism [5]: Metabolite_Detected; Drug metabolism [6]: Metabolite_Detected
2 | c1ccc(-c2ccccc2OCCCCCCn2cc(-c3cccnc3)nn2)cc1 | 31 | 49 | 3.8 | Active | Active | Non-Toxic | 5.2 | Active | Metabolite_Detected | Stable | Active | 194 | Metabolite_Notdetected | Metabolite_Detected | 3 | 1.89 | Active | Active | Active | Stable | Activity [15]: Active; Drug metabolism [17]: Metabolite_Detected; Activity [18]: Active; Drug metabolism [19]: Metabolite_Detected; Activity [23]: Active; solubility [29]: Insoluble; Activity [30]: Active; Vd [31]: 31.8 L/kg; Activity [32]: Active; AUC at 24 h [33]: 859 ng·h/mL; Activity_index [34]: 2.5; inhibition [36]: Active; IC50 [37]: 6.7 nM
3 | O=C(/C=C/c1cccnc1)NCCCCC1CCN(C(=O)c2ccccc2)CC1 [DAPORINAD] | 62 | 92 | 4.9 | Active | Active | Non-Toxic | 3.4 | Active | Metabolite_Detected | Stable | Active | 22.8 | Metabolite_Detected | Metabolite_Detected | 4.2 | 0.37 | Active | Active | Active | Stable | Stability [38]: Stable; solubility [29]: Soluble; Activity [30]: Active; Vd [31]: 0.8 L/kg; AUC at 24 h [33]: 6470 ng·h/mL; Stability [39]: Stable; inhibition [36]: Active
4 | O=C(NCCCCCCCn1cc(-c2cccnc2)nn1)c1ccccc1-c1ccccc1 | 45 | 88 | 3.1 |  |  |  | 5.8 |  |  | Stable |  |  |  |  |  |  |  |  |  | Stable | Stability [38]: Stable; Drug metabolism [40]: Metabolite_Detected; Drug metabolism [41]: Metabolite_Detected; Drug metabolism [42]: Metabolite_Detected; Drug metabolism [43]: Metabolite_Detected; Drug metabolism [44]: Metabolite_Detected; Drug metabolism [45]: Metabolite_Detected; Stability [39]: Stable; IC50 [37]: 4.9 nM
